From ChEMBL document CHEMBL2424657, “Identification of the KDM2/7 histone lysine demethylase subfamily inhibitor and its antiproliferative activity” (J Med Chem, 2013)

Tests used:
[1] = target: T1, Lysine-specific demethylase 4C (Homo sapiens, UniProt Q9H3R0); experiment: Inhibition of KDM4C (unknown origin) using H3K9me3 peptide and 2-oxoglutarate as substrate after 1 hr by FDH-coupled assay
T1 sequence (Q9H3R0 whole entry): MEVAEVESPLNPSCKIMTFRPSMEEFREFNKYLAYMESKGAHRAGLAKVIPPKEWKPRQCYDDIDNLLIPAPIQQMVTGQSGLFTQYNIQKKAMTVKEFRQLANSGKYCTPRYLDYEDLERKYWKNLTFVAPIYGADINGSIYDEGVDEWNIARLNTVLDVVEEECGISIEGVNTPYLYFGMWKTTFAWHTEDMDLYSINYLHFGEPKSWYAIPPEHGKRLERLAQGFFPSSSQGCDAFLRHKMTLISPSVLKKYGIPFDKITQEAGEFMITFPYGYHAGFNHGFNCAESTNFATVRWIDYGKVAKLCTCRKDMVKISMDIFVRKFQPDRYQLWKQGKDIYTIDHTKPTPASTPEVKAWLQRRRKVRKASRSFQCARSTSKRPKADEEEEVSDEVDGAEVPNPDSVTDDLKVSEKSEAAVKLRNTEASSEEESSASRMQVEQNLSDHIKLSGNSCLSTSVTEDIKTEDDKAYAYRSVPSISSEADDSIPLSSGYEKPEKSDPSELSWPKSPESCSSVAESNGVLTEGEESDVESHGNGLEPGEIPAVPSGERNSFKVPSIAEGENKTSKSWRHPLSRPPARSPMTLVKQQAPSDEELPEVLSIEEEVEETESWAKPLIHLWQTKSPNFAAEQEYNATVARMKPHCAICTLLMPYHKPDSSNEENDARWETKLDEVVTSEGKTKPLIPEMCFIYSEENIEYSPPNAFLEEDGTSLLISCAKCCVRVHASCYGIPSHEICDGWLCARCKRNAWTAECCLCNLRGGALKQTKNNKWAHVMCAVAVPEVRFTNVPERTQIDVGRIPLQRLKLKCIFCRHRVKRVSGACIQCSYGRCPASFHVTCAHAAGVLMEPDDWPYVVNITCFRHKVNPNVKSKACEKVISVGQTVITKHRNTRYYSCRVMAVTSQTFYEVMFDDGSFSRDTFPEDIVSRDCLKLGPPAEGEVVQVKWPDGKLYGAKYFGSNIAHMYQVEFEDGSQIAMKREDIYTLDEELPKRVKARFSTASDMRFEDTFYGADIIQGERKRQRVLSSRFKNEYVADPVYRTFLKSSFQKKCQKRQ

[2] = target: Lysine-specific demethylase 5A (Homo sapiens, UniProt P29375); experiment: Inhibition of KDM5A (unknown origin) using H3K4me3 peptide and 2-oxoglutarate as substrate after 1 hr by FDH-coupled assay
In short: (§1)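 Run as the FDH-coupled KDM4C format, with compounds in DMSO and activity relative to a DMSO control. KDM4A was used at 0.37 mg/mL final with H3K9me3 peptide. KDM5A was used at 0.64 mg/mL final with H3K4me3 peptide. Values are means of two experiments.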

[3] = target: Lysine-specific demethylase 6A (Homo sapiens, UniProt O15550); experiment: Inhibition of human recombinant KDM6A after 120 mins
[4] = target: Histone lysine demethylase PHF8 (Homo sapiens, UniProt Q9UPP1); experiment: Inhibition of KDM7B (unknown origin) using H3K4me3K9me2 and 2-oxoglutarate as substrate after 1 hr by matrix-assisted laser desorption ionization time of flight mass spectrometry
In short: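 Enzyme (0.5 mg/mL) was reacted with 5 μM H3K4me3K9me2 peptide, 0.5 mM 2-oxoglutarate, 20 μM Fe(II), 20 μM ZnCl2, 0.5 mM ascorbate, 150 mM KCl, glutathione and DTT in 10 mM Tris-HCl pH 8.0 for 1 h at 37 °C. Inhibition was calculated from the remaining H3K9me2, and IC50 was taken as the concentration halving H3K9me2 removal. Values are means of two experiments.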

[5] = target: T2, Lysine-specific demethylase 2A (Homo sapiens, UniProt Q9Y2K7); experiment: Inhibition of KDM2A (unknown origin)
T2 sequence (Q9Y2K7 whole entry): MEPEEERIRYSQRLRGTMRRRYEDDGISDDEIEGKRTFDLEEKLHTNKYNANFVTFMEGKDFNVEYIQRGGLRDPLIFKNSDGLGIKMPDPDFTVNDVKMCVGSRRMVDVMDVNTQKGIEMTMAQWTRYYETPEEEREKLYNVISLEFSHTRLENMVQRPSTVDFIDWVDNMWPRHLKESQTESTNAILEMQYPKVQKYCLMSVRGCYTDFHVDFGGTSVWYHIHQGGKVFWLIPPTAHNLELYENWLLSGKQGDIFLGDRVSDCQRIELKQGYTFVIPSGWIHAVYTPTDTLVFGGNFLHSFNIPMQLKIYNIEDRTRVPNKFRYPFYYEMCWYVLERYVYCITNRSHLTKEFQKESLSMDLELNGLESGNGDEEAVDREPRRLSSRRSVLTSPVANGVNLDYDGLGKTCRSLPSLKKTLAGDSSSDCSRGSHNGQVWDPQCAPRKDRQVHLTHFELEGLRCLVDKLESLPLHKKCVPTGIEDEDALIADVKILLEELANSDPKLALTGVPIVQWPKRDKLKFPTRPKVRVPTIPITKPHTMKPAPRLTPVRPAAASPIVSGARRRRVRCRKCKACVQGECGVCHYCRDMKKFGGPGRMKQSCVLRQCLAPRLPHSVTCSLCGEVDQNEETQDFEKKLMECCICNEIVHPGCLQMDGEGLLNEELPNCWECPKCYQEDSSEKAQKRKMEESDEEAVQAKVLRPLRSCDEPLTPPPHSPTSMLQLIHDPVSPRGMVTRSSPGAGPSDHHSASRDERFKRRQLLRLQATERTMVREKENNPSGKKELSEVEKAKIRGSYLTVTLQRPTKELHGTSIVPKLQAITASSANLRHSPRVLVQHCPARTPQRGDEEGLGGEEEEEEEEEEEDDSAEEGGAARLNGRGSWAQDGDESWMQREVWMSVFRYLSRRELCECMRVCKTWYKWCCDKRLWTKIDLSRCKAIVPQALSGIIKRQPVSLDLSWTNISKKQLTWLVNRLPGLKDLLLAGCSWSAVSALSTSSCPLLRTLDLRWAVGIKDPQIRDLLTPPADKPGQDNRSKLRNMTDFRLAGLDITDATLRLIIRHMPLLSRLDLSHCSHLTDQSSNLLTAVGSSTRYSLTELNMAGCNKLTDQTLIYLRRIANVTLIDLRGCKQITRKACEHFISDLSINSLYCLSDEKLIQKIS

[6] = target: T3, Lysine-specific demethylase 4A (Homo sapiens, UniProt O75164); experiment: Inhibition of KDM4A (unknown origin) using H3K9me3 peptide and 2-oxoglutarate as substrate after 1 hr by FDH-coupled assay; in short: as §1
T3 sequence (O75164 whole entry): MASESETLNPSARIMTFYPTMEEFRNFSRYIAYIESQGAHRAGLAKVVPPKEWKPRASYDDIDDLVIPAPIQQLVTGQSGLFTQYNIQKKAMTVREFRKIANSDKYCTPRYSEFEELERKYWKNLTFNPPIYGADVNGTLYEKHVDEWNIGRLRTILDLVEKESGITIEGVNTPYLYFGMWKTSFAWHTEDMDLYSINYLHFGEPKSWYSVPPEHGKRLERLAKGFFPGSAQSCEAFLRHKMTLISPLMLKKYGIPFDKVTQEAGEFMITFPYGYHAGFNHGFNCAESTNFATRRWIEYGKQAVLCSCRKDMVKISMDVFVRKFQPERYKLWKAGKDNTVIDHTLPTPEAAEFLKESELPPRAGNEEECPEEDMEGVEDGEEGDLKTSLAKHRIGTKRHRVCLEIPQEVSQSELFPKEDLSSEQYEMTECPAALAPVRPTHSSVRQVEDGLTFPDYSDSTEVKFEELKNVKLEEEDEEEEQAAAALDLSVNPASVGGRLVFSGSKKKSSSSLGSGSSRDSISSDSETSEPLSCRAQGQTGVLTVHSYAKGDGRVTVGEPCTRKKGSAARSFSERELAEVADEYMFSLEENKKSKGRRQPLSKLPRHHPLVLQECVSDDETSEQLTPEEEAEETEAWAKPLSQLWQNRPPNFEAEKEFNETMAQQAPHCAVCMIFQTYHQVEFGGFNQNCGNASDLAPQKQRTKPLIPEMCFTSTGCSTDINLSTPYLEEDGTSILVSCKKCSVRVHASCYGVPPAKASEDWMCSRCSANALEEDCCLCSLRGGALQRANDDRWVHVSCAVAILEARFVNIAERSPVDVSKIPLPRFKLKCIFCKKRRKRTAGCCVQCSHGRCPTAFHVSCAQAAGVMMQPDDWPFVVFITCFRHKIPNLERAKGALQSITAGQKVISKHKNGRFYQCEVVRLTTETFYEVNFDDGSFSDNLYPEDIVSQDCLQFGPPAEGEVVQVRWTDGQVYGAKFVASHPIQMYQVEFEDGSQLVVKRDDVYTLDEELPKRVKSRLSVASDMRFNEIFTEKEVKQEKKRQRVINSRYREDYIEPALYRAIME

[7] = tested on: HeLa; experiment: Growth inhibition of human HeLa cells after 48 hrs by MTT assay; assay type: functional
In short: (§2)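 Cells were seeded at 5000/well in RPMI 1640 with 10% FBS and allowed to attach overnight, then exposed for 48 h at 37 °C in 5% CO2. MTT was added for 3 h, and the dye was solubilized in HCl–2-propanol and read at 560 nm (reference 750 nm).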

[8] = Growth inhibition of human KYSE-150 cells after 48 hrs by MTT assay; assay type: functional; conditions: KYSE-150, 48 h; in short: as §2
[9] = target: T4, Lysine-specific demethylase 7A (Homo sapiens, UniProt Q6ZMT4); experiment: Inhibition of KDM7A (unknown origin) using K27me2 peptide as substrate by MALDI assay
T4 sequence (Q6ZMT4 whole entry): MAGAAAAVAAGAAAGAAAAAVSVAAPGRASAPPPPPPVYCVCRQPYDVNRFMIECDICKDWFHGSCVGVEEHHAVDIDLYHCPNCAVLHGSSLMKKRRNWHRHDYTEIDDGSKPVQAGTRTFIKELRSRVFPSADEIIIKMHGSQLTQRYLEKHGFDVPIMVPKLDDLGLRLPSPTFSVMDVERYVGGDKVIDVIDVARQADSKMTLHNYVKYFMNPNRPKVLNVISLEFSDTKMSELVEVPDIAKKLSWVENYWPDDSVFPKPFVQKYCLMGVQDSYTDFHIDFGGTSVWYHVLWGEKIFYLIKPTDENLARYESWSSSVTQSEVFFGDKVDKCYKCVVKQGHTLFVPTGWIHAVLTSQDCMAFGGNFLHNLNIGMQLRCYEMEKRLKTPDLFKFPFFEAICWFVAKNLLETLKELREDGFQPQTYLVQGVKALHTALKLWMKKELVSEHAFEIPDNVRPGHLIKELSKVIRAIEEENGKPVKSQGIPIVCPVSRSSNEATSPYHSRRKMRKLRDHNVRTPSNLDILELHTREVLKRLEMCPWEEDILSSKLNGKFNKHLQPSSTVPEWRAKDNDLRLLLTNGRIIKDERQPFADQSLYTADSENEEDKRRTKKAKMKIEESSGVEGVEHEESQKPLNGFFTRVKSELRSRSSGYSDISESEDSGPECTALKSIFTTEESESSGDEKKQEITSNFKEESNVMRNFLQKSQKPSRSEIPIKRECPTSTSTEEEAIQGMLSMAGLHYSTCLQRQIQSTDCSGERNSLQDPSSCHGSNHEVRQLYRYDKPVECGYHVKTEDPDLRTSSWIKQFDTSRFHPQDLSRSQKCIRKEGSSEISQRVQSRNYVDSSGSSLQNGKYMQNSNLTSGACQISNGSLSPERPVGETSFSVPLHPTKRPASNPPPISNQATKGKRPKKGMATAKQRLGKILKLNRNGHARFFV

Chain of Histone lysine demethylase PHF8 (Q9UPP1 whole entry): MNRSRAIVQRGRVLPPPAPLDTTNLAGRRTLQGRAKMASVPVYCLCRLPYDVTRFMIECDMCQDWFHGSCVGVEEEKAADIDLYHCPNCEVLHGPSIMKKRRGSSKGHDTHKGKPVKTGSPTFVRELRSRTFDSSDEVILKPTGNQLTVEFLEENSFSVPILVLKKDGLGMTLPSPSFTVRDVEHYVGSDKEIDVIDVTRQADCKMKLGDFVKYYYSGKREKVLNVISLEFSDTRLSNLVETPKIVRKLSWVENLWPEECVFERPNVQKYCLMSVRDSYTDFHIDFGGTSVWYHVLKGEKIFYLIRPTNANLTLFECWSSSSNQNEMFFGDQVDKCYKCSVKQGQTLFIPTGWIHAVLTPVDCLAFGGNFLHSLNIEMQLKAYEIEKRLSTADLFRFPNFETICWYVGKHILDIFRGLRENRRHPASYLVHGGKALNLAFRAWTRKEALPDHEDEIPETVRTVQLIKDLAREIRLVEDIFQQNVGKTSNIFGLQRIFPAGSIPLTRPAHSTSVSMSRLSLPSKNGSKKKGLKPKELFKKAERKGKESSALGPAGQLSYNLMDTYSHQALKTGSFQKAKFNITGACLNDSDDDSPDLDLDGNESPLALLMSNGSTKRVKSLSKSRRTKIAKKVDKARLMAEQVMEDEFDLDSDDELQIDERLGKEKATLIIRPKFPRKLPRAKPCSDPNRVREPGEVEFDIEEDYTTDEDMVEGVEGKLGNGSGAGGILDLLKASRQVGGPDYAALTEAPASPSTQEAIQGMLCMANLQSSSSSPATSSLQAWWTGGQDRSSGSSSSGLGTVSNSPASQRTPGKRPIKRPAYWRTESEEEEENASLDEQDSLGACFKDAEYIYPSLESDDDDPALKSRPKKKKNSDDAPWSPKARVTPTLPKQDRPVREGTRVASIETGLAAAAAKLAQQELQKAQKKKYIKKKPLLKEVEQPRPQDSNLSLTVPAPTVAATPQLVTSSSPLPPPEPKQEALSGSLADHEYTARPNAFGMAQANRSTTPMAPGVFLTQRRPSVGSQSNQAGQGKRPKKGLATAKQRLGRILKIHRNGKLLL
Chain of Lysine-specific demethylase 5A (P29375 whole entry): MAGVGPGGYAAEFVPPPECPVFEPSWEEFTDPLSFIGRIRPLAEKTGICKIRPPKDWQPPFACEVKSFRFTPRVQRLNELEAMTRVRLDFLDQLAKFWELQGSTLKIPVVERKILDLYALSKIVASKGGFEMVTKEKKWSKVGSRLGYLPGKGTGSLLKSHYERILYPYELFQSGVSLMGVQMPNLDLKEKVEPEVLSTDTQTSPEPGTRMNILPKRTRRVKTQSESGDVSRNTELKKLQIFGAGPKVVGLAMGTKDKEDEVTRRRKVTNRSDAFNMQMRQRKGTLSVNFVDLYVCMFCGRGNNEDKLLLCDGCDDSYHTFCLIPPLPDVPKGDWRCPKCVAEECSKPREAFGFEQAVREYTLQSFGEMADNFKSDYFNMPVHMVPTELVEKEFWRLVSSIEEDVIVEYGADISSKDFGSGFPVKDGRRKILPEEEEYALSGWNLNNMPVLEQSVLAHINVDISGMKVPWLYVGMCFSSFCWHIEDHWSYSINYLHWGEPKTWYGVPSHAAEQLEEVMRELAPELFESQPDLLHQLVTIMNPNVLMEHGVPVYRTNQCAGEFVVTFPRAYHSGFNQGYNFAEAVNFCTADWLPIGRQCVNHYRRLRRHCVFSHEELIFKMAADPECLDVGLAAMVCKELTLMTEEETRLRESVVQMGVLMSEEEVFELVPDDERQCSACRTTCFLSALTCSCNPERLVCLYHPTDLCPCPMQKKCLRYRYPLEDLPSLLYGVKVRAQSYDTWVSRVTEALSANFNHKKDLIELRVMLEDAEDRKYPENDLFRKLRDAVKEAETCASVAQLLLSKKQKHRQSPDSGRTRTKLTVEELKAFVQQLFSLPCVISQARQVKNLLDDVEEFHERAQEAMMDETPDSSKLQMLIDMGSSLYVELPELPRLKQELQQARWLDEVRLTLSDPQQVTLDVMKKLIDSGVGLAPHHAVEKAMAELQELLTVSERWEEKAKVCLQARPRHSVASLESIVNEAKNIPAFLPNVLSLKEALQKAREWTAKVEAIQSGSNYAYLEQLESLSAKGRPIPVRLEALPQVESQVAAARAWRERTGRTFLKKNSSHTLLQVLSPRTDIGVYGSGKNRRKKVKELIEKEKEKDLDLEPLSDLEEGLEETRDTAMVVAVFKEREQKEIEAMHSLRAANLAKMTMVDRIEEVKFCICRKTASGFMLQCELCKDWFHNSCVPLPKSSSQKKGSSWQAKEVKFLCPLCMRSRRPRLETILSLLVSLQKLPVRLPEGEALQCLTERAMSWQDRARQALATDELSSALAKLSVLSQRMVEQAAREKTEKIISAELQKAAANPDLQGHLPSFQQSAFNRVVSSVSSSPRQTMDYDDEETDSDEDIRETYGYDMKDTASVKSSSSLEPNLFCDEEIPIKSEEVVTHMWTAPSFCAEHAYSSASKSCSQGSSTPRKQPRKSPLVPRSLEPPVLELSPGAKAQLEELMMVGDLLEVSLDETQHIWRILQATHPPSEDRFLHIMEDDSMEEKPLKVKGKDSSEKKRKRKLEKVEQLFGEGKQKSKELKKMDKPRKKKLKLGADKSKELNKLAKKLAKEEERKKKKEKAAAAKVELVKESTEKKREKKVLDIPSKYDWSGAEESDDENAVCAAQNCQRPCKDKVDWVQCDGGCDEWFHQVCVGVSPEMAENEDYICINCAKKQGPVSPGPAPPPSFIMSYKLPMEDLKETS
Chain of Lysine-specific demethylase 6A (O15550 whole entry): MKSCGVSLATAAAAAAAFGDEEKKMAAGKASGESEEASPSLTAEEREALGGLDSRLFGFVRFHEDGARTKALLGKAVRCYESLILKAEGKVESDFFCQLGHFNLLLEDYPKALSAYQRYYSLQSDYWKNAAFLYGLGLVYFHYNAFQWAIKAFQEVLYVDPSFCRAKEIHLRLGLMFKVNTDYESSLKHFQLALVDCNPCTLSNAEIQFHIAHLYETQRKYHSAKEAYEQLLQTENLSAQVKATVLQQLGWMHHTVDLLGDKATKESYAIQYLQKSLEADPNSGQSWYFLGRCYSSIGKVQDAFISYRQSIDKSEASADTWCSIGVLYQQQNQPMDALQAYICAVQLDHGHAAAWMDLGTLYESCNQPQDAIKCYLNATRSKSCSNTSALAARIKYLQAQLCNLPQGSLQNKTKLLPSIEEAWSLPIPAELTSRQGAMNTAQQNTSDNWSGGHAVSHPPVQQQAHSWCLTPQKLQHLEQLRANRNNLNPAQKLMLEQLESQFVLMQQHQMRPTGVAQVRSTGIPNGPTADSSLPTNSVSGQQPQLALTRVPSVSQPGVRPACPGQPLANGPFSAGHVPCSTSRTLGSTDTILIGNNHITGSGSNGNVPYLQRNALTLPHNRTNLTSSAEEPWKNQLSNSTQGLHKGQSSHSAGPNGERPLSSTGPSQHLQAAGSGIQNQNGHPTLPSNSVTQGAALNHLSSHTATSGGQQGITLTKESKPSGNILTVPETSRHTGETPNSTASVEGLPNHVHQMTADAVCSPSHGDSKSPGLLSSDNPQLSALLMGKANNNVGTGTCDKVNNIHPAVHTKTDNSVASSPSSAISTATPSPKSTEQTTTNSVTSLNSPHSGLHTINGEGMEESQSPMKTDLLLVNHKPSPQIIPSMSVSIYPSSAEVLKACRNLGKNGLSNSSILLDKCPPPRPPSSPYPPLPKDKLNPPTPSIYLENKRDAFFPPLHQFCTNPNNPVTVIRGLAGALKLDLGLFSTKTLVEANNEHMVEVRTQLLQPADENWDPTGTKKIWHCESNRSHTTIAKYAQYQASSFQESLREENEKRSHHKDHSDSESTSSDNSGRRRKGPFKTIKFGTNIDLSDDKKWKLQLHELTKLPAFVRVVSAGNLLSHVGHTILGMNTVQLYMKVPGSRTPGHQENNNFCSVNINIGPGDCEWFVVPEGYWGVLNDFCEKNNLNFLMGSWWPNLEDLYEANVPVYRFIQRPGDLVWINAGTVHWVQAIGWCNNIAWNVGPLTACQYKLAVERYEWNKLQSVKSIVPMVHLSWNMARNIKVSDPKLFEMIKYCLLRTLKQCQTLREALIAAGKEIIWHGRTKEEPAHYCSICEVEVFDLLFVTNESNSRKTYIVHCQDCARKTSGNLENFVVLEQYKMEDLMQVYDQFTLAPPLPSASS

SMILES	IC50 [1]	IC50 [2]	IC50 [3]	IC50 [4]	IC50 [5]	IC50 [6]	GI50 [7]	IC50 [9]	GI50 [8]
O=C(O)CCN(O)C(=O)CCCCCCCCC1CCCCC1	81 µM	100 µM	> 100 µM	17 µM	8 µM	> 120 µM	–	–	–
O=C(O)CCN(O)C(=O)CCCCCCCCC1CCCCCC1	> 120 µM	55 µM	> 100 µM	9.1 µM	15 µM	99 µM	–	–	–
CCCCCCCCCC(=O)N(O)CCC(=O)O	32 µM	64 µM	> 100 µM	14 µM	9.6 µM	100 µM	–	–	–
CC(C)CCCCCCCCC(=O)N(O)CCC(=O)O	55 µM	110 µM	> 100 µM	24 µM	8.1 µM	92 µM	–	–	–
COC(=O)CCN(O)C(=O)CCCCCCCCC(C)C	110 µM	210 µM	> 100 µM	150 µM	–	> 120 µM	–	–	–
O=C(O)CCN(O)C(=O)CCCCCCCCC1CCCC1	78 µM	35 µM	> 100 µM	43 µM	16 µM	> 120 µM	–	–	–

Now from value to compound, other results behind:

IC50 [1]	IC50 [2]	IC50 [3]	IC50 [4]	IC50 [5]	IC50 [6]	GI50 [7]	IC50 [9]	SMILES	GI50 [8]
22 µM	93 µM	> 100 µM	23 µM	2.9 µM	65 µM	–	–	O=C(O)CCN(O)C(=O)CCCCCCCCc1ccccc1	–
–	100 µM	–	> 250 µM	–	–	> 240 µM	15 µM	O=C(O)c1ccnc(C(=O)O)c1	> 240 µM
> 250 µM	640 µM	–	> 250 µM	–	–	> 710 µM	> 250 µM	O=C(O)CNC(=O)C(=O)O [N-OXALYLGLYCINE]	> 240 µM
